Assay outcomes (PubChem)
MrgX1 PAM = positive allosteric modulators of MrgX1, primary screen, HEK293 cells, Fluo-4 calcium flux | B-score at 10 µM | 310,000 compounds, 0.63% hits | FDSS; active compounds read high;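 active = plate-corrected calcium response at least 3 library SD above typical, normal starting fluorescence, not activating the receptor alone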;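 note: compound read alongside a low EC10 to EC30 dose of BAM8-22 agonist; peak minus trough fluorescence over baseline measured at the second addition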
Target sequence (Q96LB2 whole entry, looked up): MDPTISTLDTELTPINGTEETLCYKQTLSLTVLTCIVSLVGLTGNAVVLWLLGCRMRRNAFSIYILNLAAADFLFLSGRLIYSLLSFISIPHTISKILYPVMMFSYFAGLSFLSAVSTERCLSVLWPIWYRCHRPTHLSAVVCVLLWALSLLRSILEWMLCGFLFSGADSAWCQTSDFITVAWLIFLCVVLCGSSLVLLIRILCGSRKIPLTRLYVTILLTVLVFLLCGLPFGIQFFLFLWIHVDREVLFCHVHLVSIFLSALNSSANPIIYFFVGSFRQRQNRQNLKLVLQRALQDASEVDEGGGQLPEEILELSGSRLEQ
MrgX1 agonist = agonists of human MrgX1 receptor, primary screen, HEK293 cells, Fluo-4 calcium flux; Mas-related G-protein coupled receptor member X1 (Homo sapiens), Q96LB2; Fluo-4 calcium fluorescence, agonist mode; active compounds read high; B-score at 10 µM; 310,000 compounds, 0.44% hits;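 active = calcium response B-score plate-corrected fluorescence ratio at least 3 library SD, with starting fluorescence B-score inside 5 SD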
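Material: MrgX1-expressing HEK293 cells / Dosing: compound as first of three additions / Incubation: overnight seeding, then 1 h dark dye loading / Signal: Fluo-4 NW calcium fluorescence / Evaluation: B-scored fluorescence response ratio / Benchmarks: positive and negative control wells on each plate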
RGS4 act = RGS4 potentiators or activators, primary screen, cell-based, HEK293 M3R inducible RGS4, calcium flux; carbachol calcium flux Fluo4; active compounds read low; B-score at 10 µM; 310,000 compounds, 0.92% hits; AID 463111, 2010;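 active = B-score of the integrated calcium signal more than 4 SD below the library mean, with starting fluorescence not abnormally high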;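 note: negative B-score means reduced calcium response which marks RGS4 activation or potentiation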
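Test system: HEK293 cells with stable M3R and inducible RGS4; also added: carbachol at ECmax as muscarinic agonist stimulus; schedule: dye loading 30 min 37 °C, buffer rest 30 min RT; technique: kinetic calcium fluorescence imaging with Fluo4-AM dye, 2 µM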
RGS4 inh = RGS4 inhibitors, primary screen, cell-based, HEK293 M3R inducible RGS4, calcium flux | Regulator of G-protein signaling 4 (Homo sapiens), P49798 | AID 463165, 2010 | 310,000 compounds, 0.45% hits | B-score at 10 µM | Fluo-4 calcium flux; active compounds read high; triggered by carbachol at its EC20;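 active = B-score, a plate-corrected calcium signal, over three deviations above library mean, with baseline fluorescence within five deviations of library mean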;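 note: RGS4 expression induced by doxycycline in cells with stable M3 receptor; B-score is computed from the integrated fluorescence ratio over baseline after carbachol; higher B-score means a larger calcium signal and so more RGS4 inhibition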
Target sequence (P49798 whole entry, looked up): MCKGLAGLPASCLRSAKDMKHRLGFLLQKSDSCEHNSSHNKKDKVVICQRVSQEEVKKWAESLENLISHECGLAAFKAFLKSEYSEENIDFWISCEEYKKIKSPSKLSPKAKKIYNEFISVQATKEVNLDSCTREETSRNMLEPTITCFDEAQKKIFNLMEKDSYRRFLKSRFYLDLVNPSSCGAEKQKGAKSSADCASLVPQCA
MrgX1 antagonist = antagonists of human MrgX1 receptor, primary screen, HEK293 cells, Fluo-4 calcium flux; BAM8-22 antagonism; active compounds read low; B-score at 10 µM; 310,000 compounds, 1.3% hits; AID 588676, 2011;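 active = calcium-response B-score plate-corrected more than 3 library SD below zero, starting fluorescence within 5 deviations, no agonist response on first addition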;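 note: peak minus trough fluorescence over baseline after final BAM8-22 challenge near maximal dose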
MrgX1 allo conf = MrgX1 positive allosteric modulators, duplicate retest, confirmation, HEK293 cells, Fluo-4 calcium flux | shares compounds with MrgX1 PAM | Fluo-4 calcium fluorescence, FDSS | activation (ratio percentage), % at 10 µM | 1,200 compounds, 13% hits | AID 602413, 2012;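 active = ratio at least 3 SD above the weak peptide control, stable starting fluorescence, no direct agonism earlier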;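 note: compound followed by low BAM8-22 agonist challenge near EC20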
MrgX1 antag conf = MrgX1 receptor antagonists, duplicate retest, confirmation, HEK293 cells, Fluo-4 calcium flux | remaining BAM8-22 calcium response % of control (active compounds read low), % at 10 µM | BAM8-22 calcium flux; active compounds read low | 2,300 compounds, 19% hits | AID 602420, 2012 | shares compounds with MrgX1 antagonist;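 active = remaining agonist calcium response no higher than 100% minus 3 SD of agonist-only control wells, with starting fluorescence near control levels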;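 note: agonist BAM8-22 given at a near maximal EC90 to ECmax level; peak minus minimum fluorescence divided by baseline after agonist addition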
HEK293 Ca flux = nonspecific calcium signal in parental HEK293, confirmation, counter-screen for MrgX1 antagonist project, parental HEK293 cells, Fluo-4 calcium flux | fluorescence ratio F(max-min)/F0 at 10 µM | 4,000 compounds, 2% hits | Fluo-4 calcium fluorescence, FDSS | shares compounds with MrgX1 antagonist;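 active = duplicate-averaged calcium fluorescence ratio at least three times the standard deviation of buffer wells, a nonspecific response in parental cells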
HEK293 Ca counter = calcium response in parental HEK293 cells, primary screen, counter-screen for MrgX1 allosteric activator project, cell-based, Fluo-4 calcium flux, duplicate | shares compounds with MrgX1 antagonist | Fluo-4 fluorescence ratio; active compounds read high | fluorescence ratio F(max-min)/F0 at 10 µM | 4,000 compounds, 0.4% hits;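 active = calcium fluorescence ratio, averaged over duplicates, at least 3 SD of the buffer-well ratio, meaning a nonspecific response in receptor-free cells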;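 note: untransfected parental HEK293 lacking MrgX1 used as counterscreen for MrgX1 allosteric activators; fluorescence change taken during the second addition on a kinetic imager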
HEK293 Ca cntr2 = calcium response in parental HEK293 cells, primary screen, counter-screen for MrgX1 agonist project, cell-based, Fluo-4 calcium flux, duplicate, agonist mode; shares compounds with MrgX1 antagonist; Fluo-4 calcium fluorescence (FDSS); active compounds read high; fluorescence ratio F(max-min)/F0 at 10 µM; 4,000 compounds, 8.7% hits;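 active = calcium fluorescence ratio at least three times the spread of buffer wells, meaning a non-specific response in parental cells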
The depositor's hits bear a star; i = inactive; . = not tested or not shown. The list is not random: actives were taken first. Their share in the collection is about 3.5%.

SMILES	MrgX1 PAM	MrgX1 agonist	RGS4 act	RGS4 inh	MrgX1 antagonist	MrgX1 allo conf	HEK293 Ca flux	HEK293 Ca counter	HEK293 Ca cntr2	others
CC(Oc1ccc(F)cc1)C(=O)Nc1ccccc1N1CCCCC1 (stereo unspecified)	12*	i	i	i	i	i	i	i	i
CC(=O)c1ccc(NC(=O)C(Cc2ccccc2)NC(=O)c2ccco2)cc1 (stereo unspecified)	8.9*	i	i	i	i	i	i	i	i
O=C(c1ccc(Cl)cc1[N+](=O)[O-])N(Cc1ccccc1)Cc1ccccc1	i	i	i	i	i	.	.	.	.
CCOC(=O)c1ccc(CC(=O)c2ccc(O)cc2O)o1	i	i	i	i	i	.	.	.	.
CCN(CC(=O)Nc1ccc(NC(C)=O)cc1)c1ccc(C(F)(F)F)cn1	9.6*	i	i	i	i	i	i	i	i
N#Cc1cnn2ccc(-c3ccc4c(c3)CCC4)nc12	i	i	i	i	i	.	.	.	.
COc1ccc(OC)c(-c2csc(N(Cc3ccco3)C(=O)c3cccs3)n2)c1	i	i	i	i	i	.	.	.	.
CCOC(=O)c1ccc(NC(=S)NCCCN2CCCC2=O)cc1	8.6*	i	i	i	i	i	i	i	i
O=C(NCCCn1cccn1)C1CCC(=O)N(Cc2cccc(C(F)(F)F)c2)C1 (stereo unspecified)	7.8*	i	i	i	i	i	i	i	i
CC(C)(C)C(=O)c1cnc(Nc2ccccc2Cl)s1	7.1*	i	i	i	i	i	i	i	i
Cc1[nH]ncc1-c1nc2ccccc2[nH]1	13*	i	i	i	i	i	i	i	i
COCCNC(=O)c1ccc(Cl)c(S(=O)(=O)Nc2cccc(C)c2C)c1	i	i	i	i	i	.	.	.	.
C=CCn1c(COc2ccccc2)nc2ccccc21	i	i	i	i	i	.	.	.	.
CCOc1ccccc1C(=O)Nc1cccc2cccnc12	i	i	i	i	i	.	.	.	.
O=C(c1cccc(C(F)(F)F)c1)N1CCc2c([nH]c3ccccc23)C1C(F)(F)F (stereo unspecified)	i	i	i	i	i	.	.	.	.
C=CCOc1c(CCC)cc(CCC)cc1C(N)=O	24*	i	i	i	i	i	i	i	i
CCCNC(=O)Cn1c(=O)oc2ccccc21	i	i	i	i	i	.	.	.	.
COc1ccccc1N(CC(=O)NCc1ccc2c(c1)OCO2)C(=O)CCC(=O)Nc1nccs1	i	i	i	i	i	.	.	.	.
